Data taken from ChEMBL document CHEMBL1130195, “6-Chloro-5-methyl-1-[[2-[(2-methyl-3-pyridyl)oxy]-5-pyridyl]carbamoyl]- indoline (SB-242084): the first selective and brain penetrant 5-HT2C receptor antagonist” (J Med Chem, 1997).

Legend:
Cytochrome P450 2C9 = Cytochrome P450 2C9 (Homo sapiens, UniProt P11712); assay: Inhibition of heterologously expressed human Cytochrome P450 2C9 at 100 uM; type: ADME
Cytochrome P450 2D6 = Cytochrome P450 2D6 (Homo sapiens, UniProt P10635); assay: Inhibition of heterologously expressed human Cytochrome P450 2D6 at 10 uM; type: ADME
Cytochrome P450 2D6, sequence (P10635 whole entry): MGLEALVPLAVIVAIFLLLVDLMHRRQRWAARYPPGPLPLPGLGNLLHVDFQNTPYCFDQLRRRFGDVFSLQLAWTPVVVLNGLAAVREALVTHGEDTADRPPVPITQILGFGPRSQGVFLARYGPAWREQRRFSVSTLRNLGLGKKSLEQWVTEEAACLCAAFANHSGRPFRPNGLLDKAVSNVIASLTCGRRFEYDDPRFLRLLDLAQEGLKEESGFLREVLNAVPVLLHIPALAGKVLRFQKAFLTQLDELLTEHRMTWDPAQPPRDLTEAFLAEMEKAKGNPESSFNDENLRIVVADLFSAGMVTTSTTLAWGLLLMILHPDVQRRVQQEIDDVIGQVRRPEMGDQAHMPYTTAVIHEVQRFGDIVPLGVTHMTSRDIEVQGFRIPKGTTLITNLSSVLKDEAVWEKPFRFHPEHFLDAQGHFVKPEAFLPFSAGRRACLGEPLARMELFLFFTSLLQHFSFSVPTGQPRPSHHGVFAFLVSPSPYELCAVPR

Cytochrome P450 1A2 = biological target: T1, Cytochrome P450 1A2 (Homo sapiens, UniProt P05177); assay: Inhibition of heterologously expressed human Cytochrome P450 1A2 at 500 uM; type: ADME
T1 sequence (P05177 whole entry): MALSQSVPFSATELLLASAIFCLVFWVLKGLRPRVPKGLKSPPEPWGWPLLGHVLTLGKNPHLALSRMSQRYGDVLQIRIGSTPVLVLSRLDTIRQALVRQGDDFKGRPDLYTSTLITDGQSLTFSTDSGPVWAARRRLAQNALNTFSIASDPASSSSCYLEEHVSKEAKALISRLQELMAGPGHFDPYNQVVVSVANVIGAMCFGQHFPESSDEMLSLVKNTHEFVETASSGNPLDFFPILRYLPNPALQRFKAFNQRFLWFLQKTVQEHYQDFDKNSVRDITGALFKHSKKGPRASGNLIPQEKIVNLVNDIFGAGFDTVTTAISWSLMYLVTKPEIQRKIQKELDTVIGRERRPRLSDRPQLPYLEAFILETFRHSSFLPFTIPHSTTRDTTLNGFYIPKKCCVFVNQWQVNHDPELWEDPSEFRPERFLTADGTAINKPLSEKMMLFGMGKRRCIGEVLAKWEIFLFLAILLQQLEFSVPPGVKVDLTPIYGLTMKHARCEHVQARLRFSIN

Rattus norvegicus = assay: Mean dose required to reverse m-chlorophenyl-piperazine (mCPP) induced hypolocomotion (7 mg/kg ip administered 30 min pretest); type: functional; conditions: 0.5 h, read-out: ID50 (the source's name)
How it was run: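 Test compound given orally. Hypolocomotion was induced by mCPP, 7 mg/kg ip, 30 min pretest. The ID50 is the dose reversing hypolocomotion by 50%, reported as mean with confidence limits.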

[1] = biological target: 5-hydroxytryptamine receptor 2A (Homo sapiens, UniProt P28223); assay: Displacement of [3H]ketanserin from 5-hydroxytryptamine 2A receptor expressed in HEK 293 cells; type: cell-based, HEK293
5-hydroxytryptamine receptor 2A, sequence (P28223 whole entry): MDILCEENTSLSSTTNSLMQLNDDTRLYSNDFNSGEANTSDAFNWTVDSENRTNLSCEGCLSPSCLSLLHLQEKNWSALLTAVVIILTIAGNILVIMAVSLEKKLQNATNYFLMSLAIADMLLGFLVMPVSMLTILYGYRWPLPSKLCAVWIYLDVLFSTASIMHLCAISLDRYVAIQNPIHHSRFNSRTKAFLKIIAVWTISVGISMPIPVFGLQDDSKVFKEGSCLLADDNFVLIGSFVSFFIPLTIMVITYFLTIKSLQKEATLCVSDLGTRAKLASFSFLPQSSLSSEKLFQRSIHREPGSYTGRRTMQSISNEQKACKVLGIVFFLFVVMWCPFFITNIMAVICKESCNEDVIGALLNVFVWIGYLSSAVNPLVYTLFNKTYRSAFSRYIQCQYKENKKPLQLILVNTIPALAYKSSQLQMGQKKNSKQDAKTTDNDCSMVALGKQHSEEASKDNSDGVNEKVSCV
How it was run: (§1)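 Human cloned receptors expressed in HEK 293 cells. Radioligands: [3H]5-HT for 5-HT2B, [3H]ketanserin for 5-HT2A, [3H]mesulergine for 5-HT2C. Each value is the mean of at least two determinations, each within 0.2 log unit of the mean.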

[2] = biological target: 5-hydroxytryptamine receptor 2B (Homo sapiens, UniProt P41595); assay: Displacement of [3H]5-HT from 5-hydroxytryptamine 2B receptor expressed in HEK 293 cells; type: cell-based, HEK293; how it was run: as §1
5-hydroxytryptamine receptor 2B, sequence (P41595 whole entry): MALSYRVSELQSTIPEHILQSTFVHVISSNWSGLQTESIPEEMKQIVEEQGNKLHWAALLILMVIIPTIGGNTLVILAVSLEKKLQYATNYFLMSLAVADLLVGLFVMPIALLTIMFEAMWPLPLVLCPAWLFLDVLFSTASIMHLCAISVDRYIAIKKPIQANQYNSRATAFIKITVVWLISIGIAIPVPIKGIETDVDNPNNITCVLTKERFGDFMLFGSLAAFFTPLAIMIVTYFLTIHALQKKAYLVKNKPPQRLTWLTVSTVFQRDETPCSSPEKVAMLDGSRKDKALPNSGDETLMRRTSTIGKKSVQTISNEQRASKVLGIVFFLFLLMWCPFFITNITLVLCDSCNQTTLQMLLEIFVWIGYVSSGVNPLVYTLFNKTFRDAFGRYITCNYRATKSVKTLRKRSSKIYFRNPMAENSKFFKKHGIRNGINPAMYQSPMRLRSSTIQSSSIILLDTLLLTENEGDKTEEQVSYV

[3] = biological target: T2, 5-hydroxytryptamine receptor 2C (Homo sapiens, UniProt P28335); assay: Displacement of [3H]mesulergine from 5-hydroxytryptamine 2C receptor expressed in HEK 293 cells; type: cell-based, HEK293; how it was run: as §1
T2 sequence (P28335 whole entry): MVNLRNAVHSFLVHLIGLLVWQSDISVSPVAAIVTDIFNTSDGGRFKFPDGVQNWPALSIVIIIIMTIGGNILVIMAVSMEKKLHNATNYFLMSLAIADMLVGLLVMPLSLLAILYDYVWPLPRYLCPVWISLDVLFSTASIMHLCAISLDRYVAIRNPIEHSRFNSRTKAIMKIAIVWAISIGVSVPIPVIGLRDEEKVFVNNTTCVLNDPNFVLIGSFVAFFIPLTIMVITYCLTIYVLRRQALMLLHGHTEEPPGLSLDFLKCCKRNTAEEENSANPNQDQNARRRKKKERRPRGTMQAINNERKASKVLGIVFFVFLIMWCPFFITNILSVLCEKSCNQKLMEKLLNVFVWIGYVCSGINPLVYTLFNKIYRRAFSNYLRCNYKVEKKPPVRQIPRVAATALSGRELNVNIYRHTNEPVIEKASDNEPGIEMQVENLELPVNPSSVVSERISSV

Cytochrome P450 3A4 [4] = biological target: T3, Cytochrome P450 3A4 (Homo sapiens, UniProt P08684); assay: Inhibition of heterologously expressed human Cytochrome P450 3A at 1 uM
T3 sequence (P08684 whole entry): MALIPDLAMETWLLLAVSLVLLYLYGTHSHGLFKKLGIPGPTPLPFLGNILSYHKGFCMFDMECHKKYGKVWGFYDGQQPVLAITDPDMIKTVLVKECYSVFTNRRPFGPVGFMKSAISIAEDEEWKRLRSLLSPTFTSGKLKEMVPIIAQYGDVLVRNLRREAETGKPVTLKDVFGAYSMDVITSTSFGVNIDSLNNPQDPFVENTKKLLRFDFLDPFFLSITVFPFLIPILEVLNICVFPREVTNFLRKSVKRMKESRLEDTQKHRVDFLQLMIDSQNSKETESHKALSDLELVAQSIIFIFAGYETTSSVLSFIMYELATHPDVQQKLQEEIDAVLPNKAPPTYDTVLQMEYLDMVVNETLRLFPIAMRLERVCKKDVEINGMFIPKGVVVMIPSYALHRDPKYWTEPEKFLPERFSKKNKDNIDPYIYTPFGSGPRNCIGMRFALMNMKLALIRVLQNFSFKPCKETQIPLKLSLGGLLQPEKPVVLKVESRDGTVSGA

[5] = biological target: Serotonin 2 receptors; 5-HT2a & 5-HT2c (Homo sapiens) (UniProt P28223+P28335); assay: Selectivity for 5-HT2C over 5-HT2A receptor; type: protein assay
Serotonin 2 receptors; 5-HT2a & 5-HT2c (Homo sapiens), sequence (P28223 whole entry, looked up, one chain of several): as the sequence (P28223 whole entry) above

[6] = biological target: Cytochrome P450 2C19 (Homo sapiens) (UniProt P33261); assay: Inhibition of heterologously expressed human Cytochrome P450 2C19 at 100 uM
Cytochrome P450 2C19 (Homo sapiens), sequence (P33261 whole entry, looked up): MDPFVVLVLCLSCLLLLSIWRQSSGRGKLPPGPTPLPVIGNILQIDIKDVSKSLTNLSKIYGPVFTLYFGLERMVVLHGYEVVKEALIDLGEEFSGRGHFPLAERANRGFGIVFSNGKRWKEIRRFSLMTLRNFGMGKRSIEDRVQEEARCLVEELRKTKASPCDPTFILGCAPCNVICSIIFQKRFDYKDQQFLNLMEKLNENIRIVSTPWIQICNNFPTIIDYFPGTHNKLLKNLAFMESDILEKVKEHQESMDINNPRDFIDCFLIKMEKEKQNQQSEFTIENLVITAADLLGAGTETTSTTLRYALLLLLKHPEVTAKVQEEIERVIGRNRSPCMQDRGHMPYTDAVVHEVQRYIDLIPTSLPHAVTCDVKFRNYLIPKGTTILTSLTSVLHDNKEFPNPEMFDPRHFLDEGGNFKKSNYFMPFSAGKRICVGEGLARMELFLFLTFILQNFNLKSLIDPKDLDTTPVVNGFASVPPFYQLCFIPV

Cytochrome P450 3A4 [7] = biological target: T3, Cytochrome P450 3A4; assay: Inhibition of heterologously expressed human Cytochrome P450 3A at 1 uM; type: ADME
[8] = biological target: Cytochrome P450 2C19 (Homo sapiens) (UniProt P33261); assay: Inhibition of heterologously expressed human Cytochrome P450 2C19 at 100 uM; remark: listed apart in the source

Cytochrome P450 2C9, sequence (P11712 whole entry): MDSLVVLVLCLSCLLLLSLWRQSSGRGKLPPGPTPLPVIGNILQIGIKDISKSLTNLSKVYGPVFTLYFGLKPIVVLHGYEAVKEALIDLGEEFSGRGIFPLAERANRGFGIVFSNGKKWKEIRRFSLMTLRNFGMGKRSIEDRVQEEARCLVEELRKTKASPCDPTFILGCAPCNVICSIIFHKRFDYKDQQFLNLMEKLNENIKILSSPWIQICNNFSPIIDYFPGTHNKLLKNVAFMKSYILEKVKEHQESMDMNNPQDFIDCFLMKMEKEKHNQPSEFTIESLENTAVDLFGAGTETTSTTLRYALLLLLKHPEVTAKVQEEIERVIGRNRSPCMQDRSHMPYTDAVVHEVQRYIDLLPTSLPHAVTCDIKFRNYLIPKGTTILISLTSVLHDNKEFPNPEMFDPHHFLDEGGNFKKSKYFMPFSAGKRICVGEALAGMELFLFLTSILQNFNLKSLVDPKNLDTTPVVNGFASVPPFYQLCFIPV

Structure (SMILES)	IC50 (Cytochrome P450 2C9) [nM]	IC50 (Cytochrome P450 2D6) [nM]	IC50 (Cytochrome P450 1A2) [nM]	Ki [1] [nM]	Ki [2] [nM]	IC50 (Cytochrome P450 3A4 [4]) [nM]	IC50 [6] [nM]	ED50 (Rattus norvegicus) [mg/kg]	Ki [3] [nM]	Selectivity ratio [5]	IC50 (Cytochrome P450 3A4 [7]) [nM]	IC50 [8] [nM]
Cc1cc2c(cc1Cl)N(C(=O)Nc1cccnc1)CC2				158				0.6	6.31	30		
Cc1cc2c(cc1Cl)N(C(=O)Nc1ccc(Oc3cccnc3C)nc1)CC2 [SB-242084]	> 100000	> 100000	> 100000	158	100			2	1	160	> 100000	> 100000

Second part, led by results:

IC50 (Cytochrome P450 2C9) [nM]	IC50 (Cytochrome P450 2D6) [nM]	IC50 (Cytochrome P450 1A2) [nM]	Ki [1] [nM]	Ki [2] [nM]	IC50 (Cytochrome P450 3A4 [4]) [nM]	IC50 [6] [nM]	Structure (SMILES)	ED50 (Rattus norvegicus) [mg/kg]	Ki [3] [nM]	Selectivity ratio [5]	IC50 (Cytochrome P450 3A4 [7]) [nM]	IC50 [8] [nM]
> 100000	110	13	398	12.6	> 100000		CSc1cc2c(cc1C(F)(F)F)N(C(=O)Nc1cccnc1)CC2	1.5	2.51			
			2510				CSc1cc2c(cc1Cl)N(C(=O)Nc1cccnc1)CC2	10	6.31	420		
> 100000	30000	50	2000	25.1		> 100000	Cn1ccc2cc3c(cc21)CCN3C(=O)Nc1cccnc1	5.5				
